Assay results taken from ChEMBL document CHEMBL3232782, “1,2,3,4,8,9,10,11-octahydrobenzo[j]phenanthridine-7,12-diones as new leads against Mycobacterium tuberculosis” (J Med Chem, 2014).
Values after ≈ are worked out from the molar mass of the structure shown. Active and inactive are the calls of the source. No cut-off for these calls is given here.

Key:
[1] = tested on: Mycobacterium tuberculosis; test: Antimycobacterial activity against Mycobacterium tuberculosis H37Rv expressing luciferase assessed as growth inhibition after 6 days by luminometry; type: functional; settings: 144 h
In short: (§1)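 Strains carried pSMT1 luxAB reporter plasmid. DMSO stocks 10 mM, serially diluted in 7H9 + 10% FCS, triplicate wells. Filtered bacterial suspension at 50 000 RLU/mL. Luminescence read after 6 days using 1% n-decanal substrate. […] Growth temperatures: M.tb 37 °C; M. avium and M. bovis 39 °C.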

[2] = Cytotoxicity against mouse J774A1 cells assessed as cell viability after 24 hrs by Trypan blue exclusion assay; type: cell-based; settings: J774.A1, 24 h
[3] = Selectivity index, ratio of IC50 for mouse J774A1 cells to MIC for Mycobacterium tuberculosis H37Rv expressing luciferase; type: toxicity, cell-based, J774.A1; settings: read-out: Selectivity Index
In short: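 SI = IC50/MIC. IC50 came from a neutral red uptake assay on J774 A.1 cells after 24 h exposure in DMEM + 10% FCS, with OD 530 nm. […] Both were from triplicate cultures.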

[4] = tested on: Mycobacterium avium subsp. paratuberculosis; test: Antimycobacterial activity against Mycobacterium avium subsp. paratuberculosis ATCC 19698 expressing luciferase assessed as growth inhibition after 6 days by luminometry; type: functional; settings: ATCC 19698, 144 h; in short: as §1
[5] = Genotoxicity in mouse J774A1 cells assessed as DNA strand breaks at 0.25 to 50 uM after 24 hrs by Comet assay; type: toxicity, cell-based; settings: j774.a1, 24 h
In short: (§2)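 J774 A.1 cells (100 000/well) were exposed to compound serial dilutions in DMEM + 10% FCS for 24 h at 37 °C, 5% CO2. Alkaline comet assay: cells embedded in low-melt agarose, lysed, electrophoresed 20 min at 300 mA, neutralized and stained with gel red. The % tail DNA of 200 nuclei was scored by fluorescence microscopy. Mann–Whitney U test.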

[6] = tested on: Mycobacterium tuberculosis; test: Antimycobacterial activity against Mycobacterium tuberculosis H37Rv expressing luciferase infected in mouse J774A1 cells assessed as inhibition of replication at 0.50 uM measured after 1 to 4 days by luminescence assay; type: functional; settings: J774.A1
In short: (§3)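 J774 A.1 cells (40 000/well) were infected with H37Rv lux at MOI 0.1 in DMEM with penicillin/fungizone and no gentamicin. Serial compound dilutions were added, with treatment starting 24 h post infection. Extracellular bacteria were removed by washes and 1 h 1% gentamicin. Cells were lysed with 1% Triton X-100 and luminescence read with n-decanal. Reduction in RLU versus untreated; INH 0.1 μM control.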

[7] = Selectivity index, ratio of IC50 for mouse J774A1 cells to MIC for Mycobacterium tuberculosis H37Rv expressing luciferase infected in mouse J774A1 cells; type: toxicity, cell-based, J774.A1; settings: read-out: Selectivity Index
In short: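 SI = neutral red IC50 in J774 A.1 cells (24 h) divided by the intracellular MIC. The intracellular MIC came from luminescent H37Rv in infected J774 A.1 macrophages after 3 days of treatment starting 24 h post infection, with lysate luminescence measured using n-decanal.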

[8] = tested on: Mycobacterium tuberculosis; test: Antimycobacterial activity against Mycobacterium tuberculosis H37Rv expressing luciferase assessed as growth inhibition preincubated with liver S9 fraction for 30 mins followed by incubation with parasite and measured after 6 days by luminometry; type: functional
In short: (§4)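 Compounds (100 μM) were preincubated with NADPH/G-6-P-conditioned liver S9 at 37 °C, 5% CO2 for 15 or 30 min. They were then serially diluted and tested against luminescent H37Rv in 7H9 + 10% FCS. Luminescence was read after 6 days with n-decanal.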

[9] = tested on: Mycobacterium tuberculosis; test: Antimycobacterial activity against Mycobacterium tuberculosis H37Rv expressing luciferase infected in mouse J774A1 cells assessed as inhibition of replication at 0.03 to 0.05 uM measured after 1 to 4 days by luminescence assay; type: functional, organism-based; settings: J774.A1; in short: as §3
[10] = tested on: Mycobacterium tuberculosis; test: Antimycobacterial activity against Mycobacterium tuberculosis H37Rv expressing luciferase infected in mouse J774A1 cells assessed as inhibition of replication at 0.25 uM measured after 1 to 4 days by luminescence assay; type: functional; settings: J774.A1; in short: as §3
[11] = Selectivity ratio of IC90 for Mycobacterium ulcerans 1615 to IC90 for Mycobacterium tuberculosis; type: functional
[12] = tested on: Mycobacterium tuberculosis; test: Antimycobacterial activity against Mycobacterium tuberculosis Beijing 17919 expressing luciferase assessed as growth inhibition after 6 days by luminometry; type: functional; settings: Beijing 17919, 144 h; in short: as §1
[13] = tested on: Mycobacterium tuberculosis; test: Antimycobacterial activity against Mycobacterium tuberculosis H37Rv expressing luciferase assessed as growth inhibition at 100 uM preincubated with liver S9 fraction for 15 mins followed by incubation with parasite and measured after 6 days by luminometry; type: functional, organism-based; in short: as §4
[14] = Antimycobacterial activity against Mycobacterium avium subsp. avium ATCC 15769 expressing luciferase assessed as growth inhibition after 6 days by luminometry; type: functional; settings: ATCC 15769, 144 h; in short: as §1
[15] = tested on: Mycobacterium tuberculosis; test: Antimycobacterial activity against Mycobacterium tuberculosis H37Rv expressing luciferase infected in mouse J774A1 cells assessed as inhibition of replication measured after 1 to 4 days by luminescence assay; type: functional, J774.A1; in short: as §3
[16] = Genotoxicity in mouse J774A1 cells assessed as DNA strand breaks at 0.25 to 5 uM after 24 hrs by Comet assay; type: toxicity, cell-based; settings: j774.a1, 24 h; in short: as §2

With `CC1CCc2c(ncc3c2C(=O)c2ccccc2C3=O)C1` (stereo not given) the MIC99 [1] was 5.3 µM (≈ 1.47 µg/mL), the IC50 [2] was 8.13 µM and the selectivity ratio [3] was 1.53.
With `CC(C)(C)C1CCc2ncc3c(c2C1)C(=O)C1=C(C3=O)C2CCC1CC2` (stereo not given) the MIC99 [1] was 8.56 µM (≈ 2.99 µg/mL), the IC50 [2] was 22.9 µM and the selectivity ratio [3] was 2.68.
In the case of `O=C1c2ccccc2C(=O)c2c1cnc1c2CCCC1`, the MIC99 [1] is reported as 9.88 µM (≈ 2.6 µg/mL), the IC50 [2] is reported as 7.34 µM and the selectivity ratio [3] is reported as 0.74.
`Cc1nc2c(c3c1C(=O)c1ccccc1C3=O)CCC(C)C2` (stereo not given) gave an MIC99 [1] of 9.85 µM (≈ 2.87 µg/mL), an IC50 [2] of 25.7 µM and a selectivity ratio [3] of 2.61.
`CC(C)(C)C1CCc2ncc3c(c2C1)C(=O)c1ccccc1C3=O` (stereo not given) showed an MIC99 [1] of 9.64 µM (≈ 3.08 µg/mL), an IC50 [2] of 11.5 µM and a selectivity ratio [3] of 1.19.
With `CC(C)(C)C1CCc2ncc3c(c2C1)C(=O)C1=C(C3=O)C2CCC1C2` (stereo not given) the MIC99 [1] was 0.59 µM (≈ 0.198 µg/mL), the MIC [4] was 0.69 µM (≈ 0.231 µg/mL) and the Activity [5] was “Non-toxic”. The inhibition at 0.5 µM [6] was 52.6%, the selectivity ratio [7] was 20.7 and the IC50 [2] was 51.4 µM. The MIC [8] was 1.05 µM (≈ 0.352 µg/mL), the “growth inhibition (GI)” value [9] was “inactive” and the inhibition at 0.25 µM [10] was 43.8%. The Selectivity ratio [11] was 6, the MIC [12] was 0.33 µM (≈ 0.111 µg/mL) and the “growth inhibition (GI)” value [13] was “Active”. It also gave an MIC [14] of 0.8 µM (≈ 0.268 µg/mL), an MIC [15] of 2.48 µM (≈ 0.832 µg/mL) and a selectivity ratio [3] of 87.
`CC1CCCc2c1ncc1c2C(=O)c2ccccc2C1=O` (stereo not given) gave an MIC99 [1] of 14.4 µM (≈ 4 µg/mL), an IC50 [2] of 14.9 µM and a selectivity ratio [3] of 1.03.
Compound `Cc1nc2c(c3c1C(=O)c1ccccc1C3=O)CCCC2` has an MIC99 [1] of 17.8 µM (≈ 4.93 µg/mL), an IC50 [2] of 10.9 µM and a selectivity ratio [3] of 0.61.
With `CCOC(=O)C1CCc2ncc3c(c2C1)C(=O)C1=C(C3=O)C2CCC1C2` (stereo not given) the MIC99 [1] was 0.22 µM (≈ 0.0773 µg/mL), the MIC [4] was 0.44 µM (≈ 0.155 µg/mL) and the inhibition at 0.5 µM [6] was 86.7%. For the same compound, the selectivity ratio [7] was 10.8, the IC50 [2] was 8.49 µM and the MIC [8] was 0.66 µM (≈ 0.232 µg/mL). For the same compound, the “growth inhibition (GI)” value [9] was “inactive”, the inhibition at 0.25 µM [10] was 63.9% and the Selectivity ratio [11] was 50. The MIC [12] was 0.14 µM (≈ 0.0492 µg/mL), the “growth inhibition (GI)” value [13] was “Active” and the MIC [14] was 1.22 µM (≈ 0.429 µg/mL). The Activity [16] was “Non-toxic”, the MIC [15] was 2.38 µM (≈ 0.836 µg/mL) and the selectivity ratio [3] was 38.6.
For `CO[C@H]1/C=C/O[C@@]2(C)Oc3c(C)c(O)c4c(O)c(c(/C=N/N5CCN(C)CC5)c(O)c4c3C2=O)NC(=O)/C(C)=C\C=C\[C@H](C)[C@H](O)[C@@H](C)[C@@H](O)[C@@H](C)[C@H](OC(C)=O)[C@@H]1C` [RIFAMPIN], the MIC99 [1] was 0.19 µM (≈ 0.156 µg/mL), the IC50 [2] was > 100 µM and the selectivity ratio [3] was > 526.
With `NNC(=O)c1ccncc1` [ISONIAZID] the MIC99 [1] was 0.13 µM (≈ 0.0178 µg/mL), the MIC [4] was 0.99 µM (≈ 0.136 µg/mL) and the IC50 [2] was > 100 µM. The MIC [12] was 0.09 µM (≈ 0.0123 µg/mL), the MIC [14] was 0.76 µM (≈ 0.104 µg/mL) and the selectivity ratio [3] was > 769.
With `CC(C)(C)C1CCc2ncc3c(c2C1)C(=O)C1=C(C3=O)C2CCC1O2` (stereo not given) the MIC99 [1] was 7.21 µM (≈ 2.43 µg/mL), the IC50 [2] was 53.2 µM and the selectivity ratio [3] was 7.38.
For `CCOC(=O)C1CCc2ncc3c(c2C1)C(=O)C1=C(C3=O)C2CCC1CC2` (stereo not given), the MIC99 [1] was 0.26 µM (≈ 0.095 µg/mL), the MIC [4] was 0.21 µM (≈ 0.0767 µg/mL) and the Activity [5] was “Non-toxic”. The inhibition at 0.5 µM [6] was 94.3%, the selectivity ratio [7] was 79.3 and the IC50 [2] was 49.8 µM. The MIC [8] was 0.65 µM (≈ 0.238 µg/mL), the “growth inhibition (GI)” value [9] was “inactive” and the inhibition at 0.25 µM [10] was 55.8%. For the same compound, the Selectivity ratio [11] was 10, the MIC [12] was 0.16 µM (≈ 0.0585 µg/mL) and the “growth inhibition (GI)” value [13] was “Active”. It also gave an MIC [14] of 0.37 µM (≈ 0.135 µg/mL), an MIC [15] of 2.41 µM (≈ 0.881 µg/mL) and a selectivity ratio [3] of 191.
For `Cc1ccc2c3c(cnc2c1)C(=O)c1ccccc1C3=O`, the MIC [1] was 0.64 µM (≈ 0.175 µg/mL), the IC50 [2] was 3.21 µM and the selectivity ratio [3] was 15.
With `Cc1nc2c(c3c1C(=O)c1ccccc1C3=O)CCCC2C` (stereo not given) the MIC99 [1] was 17.7 µM (≈ 5.15 µg/mL), the IC50 [2] was 30.8 µM and the selectivity ratio [3] was 1.74.
For `CC1CCc2ncc3c(c2C1)C(=O)c1ccccc1C3=O` (stereo not given), the MIC99 [1] was 9.61 µM (≈ 2.67 µg/mL), the IC50 [2] was 1.31 µM and the selectivity ratio [3] was 0.14.
With `CC(C)(C)OC(=O)N1CCc2ncc3c(c2C1)C(=O)C1=C(C3=O)C2CCC1C2` (stereo not given) the MIC99 [1] was 12.9 µM (≈ 4.9 µg/mL), the IC50 [2] was 7.33 µM and the selectivity ratio [3] was 0.57.
